Drawing on ChEMBL document CHEMBL1127741, “4-[(Alkylamino)methyl]furo[3,2-c]pyridines: a new series of selective kappa-receptor agonists” (J Med Chem, 1994), this text covers ED50 for eleven compounds.

In this experiment the test system is Mus musculus. Kind of experiment: Antinociceptive activity was measured using the mouse acetylcholine-induced abdominal constriction test following subcutaneous administration of the compound. Type of experiment: functional. The note with it: Abdomen, sc. A digest of the protocol: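 Male/female not stated; mice dosed subcutaneously, then challenged with acetylcholine to provoke abdominal constrictions. Inhibition of constrictions scored, and an ED50 (mg/kg, sc) derived for each compound.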
The ED50 is the dose at which the effect has come halfway, by size or by number of responders. Read a low ED50 as an effect at a small dose. In the case of `O=C(Cc1ccc(Cl)c(Cl)c1)N1CCc2occc2[C@H]1CN1CC[C@@H](O)C1`, the 50% effect level (ED50) was put at a dose of 30 µg/kg.
Turning to `Cc1cc2c(o1)CCN(C(=O)Cc1ccc(Cl)c(Cl)c1)C2CN1CCC(O)C1` (stereo unspecified), the ED50 was found to be 12 µg/kg.
`O=C(Cc1ccc(Cl)c(Cl)c1)N1CCc2occc2C1CN1CCCC1` (stereo unspecified) had an ED50 of 30 µg/kg.
Take `O=C(Cc1ccc(Cl)c(Cl)c1)N1CCc2occc2C1CN1CCC(O)C1` (stereo unspecified): the 50% effect level (ED50) was put at a dose of 2 µg/kg.
The same measure for `O=C(Cc1ccc(Cl)c(Cl)c1)N1CCc2occc2C1CN1CC=CCC1` (stereo unspecified): 4 µg/kg; for `O=C(Cc1ccc(Cl)c(Cl)c1)N1CCc2occc2[C@@H]1CN1CC[C@H](O)C1`: 1.5 µg/kg.
For the compound `O=C(Cc1ccc(Cl)c(Cl)c1)N1CCC2(CC1CN1CCCC1)OCCO2` (stereo unspecified), the 50% effective dose (ED50) amounted to 1 µg/kg.
Under `O=C(Cc1ccc(Cl)c(Cl)c1)N1CCc2c(O)cccc2C1CN1CCC(O)C1` (stereo unspecified) stands 84 µg/kg.
For the compound `O=C(Cc1ccc(Cl)c(Cl)c1)N1CCc2occc2C1CN1CC[C@H](O)C1` (single isomer, unassigned), the ED50 stood at 1 µg/kg.
As to `O=C1CCN(CC2c3ccoc3CCN2C(=O)Cc2ccc(Cl)c(Cl)c2)C1` (stereo unspecified), the ED50 amounted to 19 µg/kg.
The same measure for `O=C(Cc1ccc(Cl)c(Cl)c1)N1CCc2c(O)cccc2C1CN1CCCC1` (stereo unspecified): 3 µg/kg.
